The values below come from ChEMBL document CHEMBL1122647 (J Med Chem, 1984).

The test system of one experiment is L1210. Briefly: Compound was evaluated for its cytotoxicity against the L1210 murine leukemia cell culture. It counts as functional. The conditions noted are these: Mus musculus, read-out: ID50 (the source's name).
Experiment [1] deals with Mus musculus. Briefly: In vivo antitumor activity was evaluated against L1210 leukemia implanted mice by measuring percent increase in life span after intraperitoneal administration of compound at 12 mg/kg. It counts as functional. In a few lines:
(§1)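 Male B6D2F1J mice, five per group, were implanted ip with 10^5 L1210 cells on day 0. Treatment began on day 1. Drug was given ip in sterile water, twice daily on days 1-4 and 7-10, and as a single double-dose injection on days 5 and 6. Survival was recorded in days (range, and median treated/control), with % ILS derived from it. Body-weight change at 7 days was also recorded.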

Experiment [2] relates to Mus musculus. The experiment in a line: In vivo antitumor activity was evaluated against L1210 leukemia implanted mice by measuring percent increase in life span after intraperitoneal administration of compound at 16 mg/kg. It counts as functional. In a few lines: as §1
For experiment [3], the system named is Mus musculus. Briefly: In vivo antitumor activity was evaluated against L1210 leukemia implanted mice by measuring percent increase in life span after intraperitoneal administration of compound at 8 mg/kg. It counts as functional. In a few lines: as §1
Experiment [4] concerns Mus musculus. Briefly: In vivo antitumor activity was evaluated against L1210 leukemia implanted mice by measuring 7-day weight change after intraperitoneal administration of compound at 12 mg/kg. It counts as functional. In a few lines: (§2)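 Groups of five male B6D2F1J mice were inoculated ip with 10^5 L1210 cells on day 0. Starting day 1, drug in sterile water was given ip bid on days 1-4 and 7-10, with a single double-dose injection on days 5 and 6. Percent body-weight change was recorded at day 7, along with survival range, median T/C and ILS.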

In experiment [5] the test system is Mus musculus. The experiment in a line: In vivo antitumor activity was evaluated against L1210 leukemia implanted mice by measuring T/C median after intraperitoneal administration of compound at 16 mg/kg; T/C median=15/8. It is filed as functional. In a few lines:
as §1

In experiment [6] the test system is Mus musculus. The experiment in a line: In vivo antitumor activity was evaluated against L1210 leukemia implanted mice by measuring T/C median after intraperitoneal administration of compound at 8 mg/kg; T/C median=13/8. It is filed as functional. In a few lines: as §1
The subject of experiment [7] is Mus musculus. The experiment in a line: In vivo antitumor activity was evaluated against L1210 leukemia implanted mice by measuring number of survival days after intraperitoneal administration of compound at 16 mg/kg; at a range of 15-17. It counts as functional. In a few lines:
as §1

In experiment [8] the test system is Mus musculus. The experiment in a line: In vivo antitumor activity was evaluated against L1210 leukemia implanted mice by measuring number of survival days after intraperitoneal administration of compound at 8 mg/kg; at a range of 12-15. It counts as functional. In a few lines: as §1
Experiment [9] concerns Mus musculus. The experiment in a line: In vivo antitumor activity was evaluated against L1210 leukemia implanted mice by measuring T/C median after intraperitoneal administration of compound at 12 mg/kg; T/C median=13/8. It counts as functional. In a few lines: as §1
The subject of experiment [10] is Mus musculus. Briefly: In vivo antitumor activity was evaluated against L1210 leukemia implanted mice by measuring 7-day weight change after intraperitoneal administration of compound at 8 mg/kg. It is filed as functional. In a few lines:
as §2

Experiment [11] deals with Mus musculus. The experiment in a line: In vivo antitumor activity was evaluated against L1210 leukemia implanted mice by measuring 7-day weight change after intraperitoneal administration of compound at 16 mg/kg. It counts as functional. In a few lines:
as §2

Experiment [12] deals with T1, Dihydrofolate reductase (Mus musculus) (UniProt P00375).
T1 sequence (whole entry): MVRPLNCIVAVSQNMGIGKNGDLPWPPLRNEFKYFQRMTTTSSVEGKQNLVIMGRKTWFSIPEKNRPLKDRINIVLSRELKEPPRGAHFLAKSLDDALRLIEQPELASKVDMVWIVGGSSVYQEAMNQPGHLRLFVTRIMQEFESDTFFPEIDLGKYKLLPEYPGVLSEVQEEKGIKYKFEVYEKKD

In experiment [13] the test system is Mus musculus. Briefly: In vivo antitumor activity was evaluated against L1210 leukemia implanted mice by measuring number of survival days after intraperitoneal administration of compound at 12 mg/kg; at a range of 13-15.

Turning to `Nc1nc(N)c2nc(CNc3ccc(C(=O)NC(CS(=O)(=O)O)C(=O)O)cc3)cnc2n1` (centres undefined), the IC50 in the experiment with L1210 was 44 nM. The Activity with Mus musculus [1] was found to be 62%; with Mus musculus [2], 88%; with Mus musculus [3] it was 62%; in the experiment with Mus musculus [4] it was 2%. Moreover, the Survival days was found to be 15 with Mus musculus [5]; 13 in the experiment on Mus musculus [6]; 17 in the experiment on Mus musculus [7]; 12 with Mus musculus [8]; 13 in the experiment on Mus musculus [9]; 13 in the experiment on Mus musculus [13]. The Weight change is given as 2% in the experiment on Mus musculus [10] and 0% in the experiment on Mus musculus [11]. In [12], the ID50 is 65 nM.
